Experimental data collected from several papers.
Compare with care: the assays were run in different laboratories.
Target: Angiopoietin-1 receptor (TEK, Homo sapiens, UniProt Q02763)

CCCCC(=O)Nc1ccc(-c2ccc3ncn(CCC)c(=O)c3c2)cn1  remaining binding (binding, competition with immobilised ligand; 0.5 µM): 94%
N#Cc1ccc(NC(=O)Nc2ccccc2)cc1  remaining binding (cell-free assay, competition with immobilised ligand; 25 µM): 98%
COc1ccc2oc(-c3ccc4nc(N)oc4c3)c/c(=N\c3ccccc3NC(=O)CCN)c2c1  remaining signal (cell-free assay; 1 µM): 87%
COc1ccc2[nH]c3c4[nH]c5ccc(OC)cc5c4c4c(c3c2c1)C(=O)NC4=O  remaining binding (binding, competition with immobilised ligand; 1 µM): 100%
CC#CC(=O)N1CCC[C@H]1c1nc(-c2ccc(C(=O)Nc3ccccn3)cc2)c2c(N)nccn12  inhibition (enzyme activity, inhibitor; 1 µM): 0%
C[C@H]1CC[C@H](n2c3cnccc3c3cnc(Nc4ccc5c(n4)CCN(C(=O)CO)C5)nc32)CC1  remaining binding (cell-free assay, competition with immobilised ligand; 1 µM): 92%
C#Cc1cnc(Nc2ccnc(CO)c2)nc1Nc1ccccc1S(C)(=O)=NC#N (centres unmarked)  remaining signal (cell-free assay; 1 µM): 46%
C=CC(=O)N1CCC([C@@H]2CCNc3c(C(N)=O)c(-c4ccc(Oc5ccccc5)cc4)nn32)CC1  inhibition (cell-free assay; 1 µM): 0%
